# EBI2 antag – EBI2 (human) antagonism; EBI2 beta-arrestin recruitment, luminescence, 7a,25-OHC stimulated; inhibition, % at 5 µM; hit rate 0.81% among 360,000; AID 651636; in the data active = inhibition above about 38%;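 also: enzyme fragment complementation signal reports receptor beta-arrestin coupling in cells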
# Target sequence (P32249 whole entry, looked up, the tested form may be a part): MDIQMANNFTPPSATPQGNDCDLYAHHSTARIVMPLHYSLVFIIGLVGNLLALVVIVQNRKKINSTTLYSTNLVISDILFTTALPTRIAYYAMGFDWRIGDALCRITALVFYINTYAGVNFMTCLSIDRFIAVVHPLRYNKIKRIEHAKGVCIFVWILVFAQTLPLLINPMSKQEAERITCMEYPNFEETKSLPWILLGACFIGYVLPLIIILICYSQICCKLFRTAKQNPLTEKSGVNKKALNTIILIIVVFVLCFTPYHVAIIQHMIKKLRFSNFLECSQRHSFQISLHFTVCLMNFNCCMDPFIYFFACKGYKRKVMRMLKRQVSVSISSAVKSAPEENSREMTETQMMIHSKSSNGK
# CXCR6 inh – blocks human CXCR6 beta-arrestin recruitment; O00574; hit rate 0.36% among 360,000; CHO-K1 PathHunter CXCR6 beta-arrestin, luminescence; AID 602244; inhibition, % at 20 µM; in the data active = inhibition above about 34%, passing the limit was not always enough;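 also: antagonist mode with CXCL16 agonist at 10 nM final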
# APJ ag – activates the human apelin receptor APJ. P35414. CHO-K1 APJ PathHunter beta-arrestin, luminescence; 0% DMSO wells, 100% apelin. activation, % at 20 µM. hit rate 0.11% among 330,000. AID 2520;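 active = activation more than six SD over the plate average, tested at 20 µM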
#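 Test system: CHO-K1 APJ beta-arrestin complementation cell line. Amount: cell density 1000 per well. Controls: DMSO negative, 10 nM Apelin-13 positive. Signal: luminescent beta-gal fragment complementation, chemiluminescent substrate. Read-out basis: agonist-driven arrestin binding to APJ. Timing: compound stimulation 90 min at 25 °C, detection 60 min.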
# CCR6 antagonist – blocks CCL20-driven beta-arrestin recruitment at human CCR6. CHO-K1 CCR6 PathHunter beta-arrestin, luminescence, CCL20-stimulated. inhibition, % at 20 µM. hit rate 0.49% among 340,000;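 active = compounds whose inhibition of the agonist-driven luminescence signal at 20 µM reaches about 50%, limit read from the data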;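 also: cells stimulated with CCL20 at 14 nM final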
# APJ antag – blocks the human apelin receptor APJ; CHO-K1 APJ beta-arrestin complementation, luminescence; AID 2521; P35414; inhibition, % at 20 µM; hit rate 0.32% among 330,000;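 active = inhibition above about 40% at 20 µM, limit read from the data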;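 also: cells challenged with 10 nM apelin-13 agonist together with compound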
# EBI2 conf – confirmation of human EBI2 receptor antagonists. shares compounds with EBI2 antag. inhibition, % at 5 µM. EBI2 beta-arrestin luminescence, 7a,25-OHC antagonism. hit rate 29% among 2,400;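 active = inhibition of at least 50%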
# EBI2 agonist – EBI2 agonism counter-screen | shares compounds with EBI2 antag | activation, % at 5 µM | EBI2-expressing cells, agonist mode, luminescence, 60 min; 0% vehicle, 100% 7α,25-dihydroxycholesterol control | 2,400 tested, under 10 active | AID 652000;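 active = activation of at least 50%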
# bGal cs – counter-screen for EBI2 antagonists: E. coli beta-galactosidase inhibition. shares compounds with EBI2 antag. purified beta-galactosidase, luminescent Galacton Star, 15 min. inhibition, % at 5 µM. hit rate 1% among 2,400. AID 652176;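 active = replicate-average signal at least 3 plate SD below neutral wells, shown as high inhibition, flagging enzyme-inhibiting false positives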;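 also: higher means stronger loss of beta-gal luminescence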
# Hits are given with their value; - = inactive; . = not tested or not shown. Most compounds without a hit are left out; they make up all but 1.5% or so of the library.
SMILES,EBI2 antag,CXCR6 inh,APJ ag,CCR6 antagonist,APJ antag,EBI2 conf,EBI2 agonist,bGal cs
COc1ccc(COC(=O)C2CCN(C(=O)c3ccc(Cl)cc3)CC2)cc1F,49,-,-,-,-,-,-,-
Cn1c(CNC(=O)C2CCCCC2)cc2ccccc21,-,-,-,-,-,.,.,.
C[C@@H](NC(=O)c1nc[nH]c1C(=O)N1CCc2ccccc2C1)c1ccccc1,-,-,-,-,-,.,.,.
O=C1/C(=C/c2cccc(O)c2)SC(=S)N1CC1CCCO1 (stereo not drawn),-,-,-,-,-,.,.,.
CC(Sc1nnc(-c2cccs2)n1Cc1ccccc1)C(=O)NCc1ccc2c(c1)OCO2 (stereo not drawn),-,-,-,-,-,.,.,.
CCCCC1=CC2=CC(=O)C(C)(OC(=O)CC)C(=O)C2=CN1Cc1ccccc1 (stereo not drawn),-,-,-,-,-,.,.,.
Cc1cnc(C(=O)OCC(=O)NC23CC4CC(CC(C4)C2)C3)cn1,-,-,-,-,-,.,.,.
CCCN1C(=O)/C(=C/C=C2\N(CC)c3ccccc3C2(C)C)SC1=S,-,-,-,-,-,.,.,.
Cc1cc(S(=O)(=O)c2ccc([N+](=O)[O-])cn2)ccc1Br,-,-,-,-,-,.,.,.
COC(=O)/C=C1\C(=O)N(c2nc3ccccc3s2)C(=S)N1c1ccc(F)cc1,89,-,-,-,-,90,-,-
COc1ccc(-c2cc(-c3ccccc3)nc3ncnn23)cc1,-,-,-,-,-,.,.,.
C(=C\c1ccccc1)/CN1CCN(C(c2ccccc2)c2nnnn2Cc2ccccc2)CC1 (stereo not drawn),47,-,.,.,.,-,-,-
COC(=O)[C@@]1(Cc2ccc(OC)cc2)[C@H]2c3cc(C(=O)N4CCCC4)n(CCc4ccc(OC)c(Br)c4)c3C[C@H]2CN1C(=O)c1ccccc1,44,-,.,.,.,-,-,-
CC(=O)Oc1ccc(/C=C(\NC(=O)c2ccco2)C(=O)NCc2ccccc2)cc1,-,-,-,-,-,.,.,.
COc1cc(NC(=O)Cc2nn(C)c(=O)c3ccccc23)cc(OC)c1OC,-,-,-,-,-,.,.,.
CCN(CC)CCNC(=O)c1ccc(NC(=O)c2cccc(S(=O)(=O)N(C)C3CCCCC3)c2)cc1,-,-,.,-,.,.,.,.
COc1ccccc1N1CCN(C(=O)c2cc(-c3ccc4c(c3)OCO4)on2)CC1,67,-,-,-,-,-,-,-
NC(=S)N/N=C/c1ccc(C(F)(F)F)cc1,-,-,-,-,-,.,.,.
CCCCn1nnnc1C(c1cccc2ccccc12)N1CCN(C/C=C/c2ccccc2)CC1 (stereo not drawn),44.4,-,.,.,.,-,-,-
COc1ccc(CCN2C(=O)C(Oc3ccccc3C)C2c2ccc3c(c2)OCO3)cc1 (stereo not drawn),55,-,-,-,-,-,-,-
COc1cc2cc(C(c3nnnn3C3CCCC3)N(C)C3CCCCC3)c(=O)[nH]c2cc1OC (stereo not drawn),58,-,-,-,-,54,-,-
CCOc1ccccc1N1CCN(C(=O)c2ccc3[nH]c4c(c3c2)CCCC4)CC1,-,-,-,-,-,.,.,.
COc1ccccc1N(CC(=O)NCCSCc1ccc(C)cc1)S(=O)(=O)c1ccccc1,-,-,-,-,-,.,.,.
Cc1ccc(NC(=O)C2=CCN(S(=O)(=O)c3ccc(F)cc3)CC2)cc1,47,-,-,-,-,-,-,-
Cc1cccc(C)c1-n1nnnc1C(c1cccc2ccccc12)N1CCN(C/C=C/c2ccccc2)CC1 (stereo not drawn),-,-,.,.,.,.,.,.
SMILES,EBI2 antag,CXCR6 inh,APJ ag,CCR6 antagonist,APJ antag,EBI2 conf,EBI2 agonist,bGal cs
COc1cc(/C=C2\SC(=S)N(N3CCOCC3)C2=O)cc(OC)c1OC,-,-,-,-,-,.,.,.
O=C(Oc1c(Cl)cc(Cl)c2cccnc12)c1cccs1,-,-,-,-,-,.,.,.
O=C(CCN1CCN(C/C=C/c2ccccc2)CC1)Nc1ccc(Cl)cc1,-,-,-,-,-,.,.,.
O=C(Cn1cccc1C(=O)c1ccccc1)NCCc1ccc(Cl)cc1,49,-,-,-,-,-,-,-
CCn1cc(C(=O)NN)c(=O)c2cc(F)c(N3CCCCC3)cc21,-,-,-,-,-,.,.,.
COc1ccc(N(CC(=O)NCCSc2ccccc2)S(=O)(=O)c2ccccc2)cc1,88.2,-,-,-,-,59.5,-,-
CSc1cccc(NC(=O)/C=C/c2ccc(Cl)cc2)c1,59,-,-,-,-,68,-,-
COc1ccc2nc3n(c(=O)c2c1)-c1cc2ccccc2cc1C(=O)NC3Cc1ccccc1 (stereo not drawn),41,-,.,.,.,-,-,-
CN(C)C(=O)c1ccc(NC(=O)c2cccc(S(=O)(=O)N3CCN(Cc4ccccc4)CC3)c2)cc1,-,-,.,-,.,.,.,.
Cc1[nH]c2ccc(C(=O)N3CCN(c4ccccn4)CC3)cc2c1C,41,-,-,-,-,-,-,-
Cc1ccc(SCC2(O)CCN(S(=O)(=O)c3ccc(Cl)cc3)CC2)cc1,-,-,-,-,-,.,.,.
O=C(c1ccccc1)C1CCN(C(=O)c2ccc(Cl)cc2)CC1,86,-,-,-,-,73,-,-
COc1cc(S(=O)(=O)Nc2cccc3cn[nH]c23)c(OC)cc1Cl,-,-,-,-,-,.,.,.
COc1ccc(OCC(O)Cn2cnc(-c3ccc(Br)cc3)c2)cc1 (stereo not drawn),48.2,-,-,-,-,-,-,-
COc1ccc(Cc2c(-c3ccc(Cl)cc3)nc3cc(C)c(Br)c(C)n23)c(C)c1,-,-,.,.,.,.,.,.
COc1ccc(CC(=O)N2CCC(c3ccccc3)C2)cc1 (stereo not drawn),48,-,-,-,-,-,-,-
COc1ccc(-c2cn(Cc3ccc(C(=O)NCc4ccc(C)cc4)cc3)c(C(C)N)n2)cc1 (stereo not drawn),54,-,-,-,-,-,-,-
COc1cccc(NC(=O)Nc2ccc3nc(C)c(C)nc3c2)c1,-,-,-,-,-,.,.,.
COc1ccc(N(CC(=O)NCCSCc2ccc(Cl)cc2)S(C)(=O)=O)cc1Cl,45.6,-,-,-,-,-,-,-
CN(C(=O)c1cccc(NC(=O)Cc2ccc(NC(=O)C3CCN(S(=O)(=O)c4cccc([N+](=O)[O-])c4)CC3)cc2)c1)C1CCC1,77,-,.,-,.,-,-,-
O=S1(=O)CCC(n2ncc3c2/C(=C/c2ccccc2)CC3)C1 (stereo not drawn),-,-,-,-,-,.,.,.
Cc1ccc(SCCNC(=O)CN(c2ccc3c(c2)OCO3)S(C)(=O)=O)cc1,70.6,-,-,-,-,57.9,-,-
COc1ccc2[nH]c(C(=O)N3CCN(Cc4ccccc4)CC3)cc2c1OC,52,-,-,-,-,-,-,-
CC1=C/C(=N\NC(=S)Nc2cccnc2)CC(C)(C)C1,39,-,.,-,.,78,-,-
COc1ccc(N(CC(=O)NCCSc2ccccc2)S(=O)(=O)c2ccccc2)c(OC)c1,44.6,-,-,-,-,-,-,-

# Screens (PubChem)
